Screens (PubChem BioAssay)
Shown are actives, neighbours in structure and some others; about 2.7% of the full set was active somewhere.
PG9 Ab binder: small molecules binding HIV-1 gp120 antibody PG9; TR-FRET gp120-PG9 antibody binding; inhibition, % at 6.7 µM; 360,000 tested, 0.43% active; in the data active = inhibition above about 8.5%
NR1D1 modulator: modulators of human Rev-erb alpha DNA binding; P20393; Rev-erbα–FITC-DNA binding, fluorescence polarization, 90 min; activity, % at 10 µM; 370,000 tested, 0.79% active;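 active = activity above about 14%, limit read from the data; passing the limit was not always enough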;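 also: 0% = DMSO wells with 35 nM protein and 100% = DMSO wells with 750 nM protein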
MC4R antagonist: human MC4R antagonism in cAMP assay. P32245. MC4R-expressing cells, MTII-stimulated cAMP, LANCE TR-FRET. inhibition, % at 6.5 µM. 360,000 tested, 0.48% active. AID 540295;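 active = inhibition above its plate's cutoff, the mean of tested wells on that plate plus 3 SD, cut at about 29% in these data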;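 also: 0% = Melanotan II alone and 100% = Melanotan II plus saturating MCL0020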
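System – human MC4R-expressing U2OS cells · Also added – Melanotan II · Dosing – one concentration, 6.5 µM nominal · Timing – 30-min compound, 1-h challenge, 1-h detection, room temperature · Measured by – Eu-cAMP/anti-cAMP TR-FRET, emission 671 nm · Replicates – singlicate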
MC4R ag barr: human MC4R agonism via beta-arrestin; P32245; U2OS MC4R beta-arrestin complementation, luminescence; percent of melanotan II response, DMSO zero; activation, % at 8.9 µM; 360,000 tested, 0.98% active; AID 540308;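 active = activation above a per-plate cutoff, the mean activation of sample wells on that plate plus 3 SD, cut at about 8% in these data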
NR2E3 ag-1: human photoreceptor-specific nuclear receptor agonism. Q9Y5X4. CHO-S Gal4-NCOR/VP16-NR2E3 two-hybrid, luciferase. inhibition of corepressor binding, % at 3.98 µM. 360,000 tested, 0.35% active. AID 602229;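 active = inhibition above the mean of all tested compounds plus 3 SD, cut at about 70% in these data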;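 also: 0% = DMSO with NR2E3 transfected cells and 100% = cells lacking NR2E3 construct; higher means lower luciferase signal from less NR2E3 corepressor binding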
NR2E3 ag-2: activates human photoreceptor nuclear receptor NR2E3. GST-NR2E3/biotin-RetCOR TR-FRET, 1536-well. inhibition of corepressor binding, % at 4.78 µM. 320,000 tested, 0.12% active. Q9Y5X4;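 active = percent inhibition above the cutoff of mean plus 3 SD of all tested compounds, set per screening campaign, cut at about 20% in these data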;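 also: 0% = DMSO wells and 100% = biotin wells as full block of FRET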
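System: GST-NR2E3 and biotin-RetCOR proteins; probe or stimulus: 7 nM biotin-RetCOR; doses: compound at 4.8 µM, single dose; schedule: Compound–protein incubation for 5 h at 4 °C; detection: time-resolved FRET; read-out: percent inhibition; controls: biotin wells as high control, 0.6% DMSO wells as low control; format: 1536-well plates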
MC4R barr conf: human MC4R beta-arrestin agonism confirmation | AID 602192 | shares compounds with MC4R ag barr | activation, % at 8.9 µM | 2,400 tested, 31% active | U2OS MC4R beta-arrestin recruitment, luminescence; scaled DMSO 0%, Melanotan II 100%;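 active = mean activation across replicates above the hit cutoff set in the earlier primary screen, cut at about 8% in these data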
MOR-DOR barr ag: OPRM1-OPRD1 heterodimer agonism counter-screen; shares compounds with MC4R ag barr; U2OS PathHunter beta-arrestin, beta-gal luminescence; percent of deltorphin B response, DMSO zero; activation, % at 9.2 µM; 2,400 tested, 5.8% active; AID 602194;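 active = mean activation across replicates exceeds the hit threshold derived in the earlier primary screen, cut at about 18% in these data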;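 also: 100% = deltorphin B at 0.9 µM final and 0% = DMSO alone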
Target sequence (P35372 whole entry, looked up): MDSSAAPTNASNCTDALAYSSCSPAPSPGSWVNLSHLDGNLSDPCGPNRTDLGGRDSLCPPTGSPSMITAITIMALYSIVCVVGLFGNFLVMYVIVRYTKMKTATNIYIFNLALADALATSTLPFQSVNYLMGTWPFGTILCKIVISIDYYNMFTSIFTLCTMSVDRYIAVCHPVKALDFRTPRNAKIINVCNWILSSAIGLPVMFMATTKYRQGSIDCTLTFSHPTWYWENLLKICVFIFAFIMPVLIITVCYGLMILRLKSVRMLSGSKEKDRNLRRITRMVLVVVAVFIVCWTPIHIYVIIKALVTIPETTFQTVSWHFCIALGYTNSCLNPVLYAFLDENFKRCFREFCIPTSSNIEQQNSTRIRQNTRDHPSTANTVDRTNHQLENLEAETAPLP
Target sequence (P41143 whole entry, looked up): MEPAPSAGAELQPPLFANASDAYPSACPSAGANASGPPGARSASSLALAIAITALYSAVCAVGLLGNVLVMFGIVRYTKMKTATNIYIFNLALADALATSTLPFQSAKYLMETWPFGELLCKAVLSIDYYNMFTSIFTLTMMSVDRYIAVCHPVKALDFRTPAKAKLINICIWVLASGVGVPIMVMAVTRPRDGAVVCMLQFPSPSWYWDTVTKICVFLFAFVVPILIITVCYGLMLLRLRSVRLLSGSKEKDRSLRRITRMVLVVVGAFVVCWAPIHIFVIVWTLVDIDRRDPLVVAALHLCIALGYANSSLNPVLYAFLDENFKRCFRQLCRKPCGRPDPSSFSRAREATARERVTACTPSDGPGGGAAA
An asterisk follows results filed as active; x = no result shown.

SMILES	PG9 Ab binder	NR1D1 modulator	MC4R antagonist	MC4R ag barr	NR2E3 ag-1	NR2E3 ag-2	MC4R barr conf	MOR-DOR barr ag
Cc1ccc(NC(=O)CN(C)C(=O)c2ccc(Cl)c([N+](=O)[O-])c2)cc1	-0.9	-0.4	1.9	-1.6	13.2	-2.5	x	x
Fc1cccc(Cn2ccc3ccc(-c4ccc5ccn(Cc6ccccc6)c5c4)cc32)c1	x	-0.1	x	x	x	x	x	x
CS(=O)(=O)N1CCN(c2ccc([N+](=O)[O-])cc2C(F)(F)F)CC1	1.2	7.8	5.9	-0.8	2.0	1.5	x	x
COc1cc(CC(=O)NCCc2ccc(OCc3ccccc3)cc2)c([N+](=O)[O-])cc1OC	-0.4	-1.5	1.6	12.4*	-33.1	2.5	1.7	5.2
COc1cccc(-c2cnc3c(NC(C)=O)cc(-c4cccc(C(=O)N(C)C)c4)cn23)c1	0.0	-4.3	11.0	2.7	13.3	x	x	x
COc1cccc(/C=N/NC(=O)c2c(-c3ccccc3)noc2C)c1OC	-3.1	-2.8	6.6	-2.5	8.0	0.1	x	x
O=C(/C=C/c1ccc(Cl)c([N+](=O)[O-])c1)Nc1ccc(N2CCCC2)c(Cl)c1	-1.5	-1.0	21.4	11.5*	-29.9	6.8	7.2	4.5
COc1ccc(NC(=O)Nc2nnc(-c3cccs3)s2)cc1	-2.3	-6.7	-1.6	13.1*	-96.3	-0.9	0.0	4.5
Clc1ccc2c(c1)C(N1CCNCC1)Cc1ccccc1S2 (centres undefined)	x	x	-7.3	10.3*	2.3	1.8	18.6*	22.7*
Cc1ccc(S(=O)(=O)NNC2=NCCCCC2)cc1	1.2	-1.7	6.5	-1.4	-9.1	0.3	x	x
O=C(c1ccoc1)N1CCN(c2cc(-c3cccnc3)nc3cc(-c4cccc(Cl)c4)nn23)CC1	-1.2	-2.9	19.8	10.8*	-36.3	x	-0.3	3.3
COC(=O)c1sccc1N/N=C/c1cccc(OC)c1O	-0.2	-1.2	2.4	13.9*	-183.1	-0.6	-0.1	5.7
COc1ccc2oc(C(=O)OCC(=O)Nc3ccccc3OC)c(C)c2c1	x	x	-5.6	13.8*	-15.3	-2.9	4.4	3.7
COc1ccc(C2C(=O)c3ccccc3C2=Nc2ccc(Br)cc2)cc1 (centres undefined)	-2.6	-6.9	5.1	25.9*	24.0	3.6	10.7*	6.4
COc1ccc(Cl)cc1NC(=O)CSc1nc2sccc2c(=O)[nH]1	-2.0	3.8	4.2	-1.3	10.2	2.4	x	x
O=C(CN1CCN(c2ccccc2F)CC1)NCc1ccccc1	-2.1	3.5	12.5	0.6	-10.3	3.6	x	x
O=c1c2c(nc3cc(-c4cccc(F)c4)[nH]n13)CCC2	-3.1	0.9	-8.7	-1.3	-175.6	1.5	x	x
COc1ccc(NC(=S)N/N=C/c2cccn2Cc2ccccc2F)cc1	-1.4	-2.4	12.8	10.2*	-29.1	-2.0	0.2	7.5
C=CCn1c(SCC(=O)Nc2ccccc2C)nc2sc(C)c(C)c2c1=O	2.2	19.6	-2.9	24.0*	-26.1	-4.4	-0.4	5.7
CCCCCN=C(N)N/N=C/c1c[nH]c2ccc(OC)cc12	-3.1	4.3	12.8	10.1*	18.9	0.9	14.5*	30.9*
COc1ccccc1-c1ccc(NC2CCCC2)nn1	0.9	6.5	-4.4	-0.6	-41.3	4.9	x	x
O=C(NC(=S)NCC1CCCO1)C(c1ccccc1)c1ccccc1 (centres undefined)	0.1	-6.8	6.2	13.3*	7.4	0.7	3.2	1.4
COc1ccc(CN2CCn3ncc(C(=O)Nc4ccccc4)c3C2=O)cc1	1.1	4.2	2.2	-0.1	-31.3	-2.5	x	x
COc1ccc(CSc2nc3ccccc3c(=O)[nH]2)cc1F	-0.2	4.8	6.5	-0.7	-22.0	-1.3	x	x
O=[N+]([O-])c1cccc(N/N=C/c2cc([N+](=O)[O-])ccc2O)c1	-0.9	-7.4	-10.3	10.6*	-9.5	2.7	-5.6	3.2
SMILES	PG9 Ab binder	NR1D1 modulator	MC4R antagonist	MC4R ag barr	NR2E3 ag-1	NR2E3 ag-2	MC4R barr conf	MOR-DOR barr ag
Cc1cccc(-c2cc(C(=O)Nc3cccnc3)c3ccccc3n2)c1	-3.3	1.5	0.9	0.8	-20.4	-0.9	x	x
O=c1c2ccccc2nc(/C=C/c2ccc(O)cc2)n1CCc1ccccc1	-1.7	2.2	15.6	14.6*	-29.4	-0.5	1.1	6.8
COc1ccc(Cl)cc1NC(=O)COC(=O)c1c(-c2ccccc2)noc1C	-0.2	4.3	11.6	-0.6	11.4	2.1	x	x
COc1cccc(CN(Cc2ccccc2F)S(=O)(=O)c2ccc(S(=O)(=O)NCc3ccccc3)cc2)c1	0.4	-6.3	-0.9	21.6*	-4.0	-0.5	8.0	9.5
CC(C)(C)OC(=O)[C@H](Cc1ccccc1)NC(=O)c1nc[nH]c1C(=O)N[C@@H](Cc1ccccc1)C(=O)OC(C)(C)C	0.8	-4.6	4.7	-0.8	28.4	-1.3	x	x
NNc1ccc(S(=O)(=O)N2CCCCC2)cn1	0.1	-4.5	1.7	11.7*	-10.4	2.7	-3.4	0.6
CC(=O)c1ccc(OCc2cc(C(=O)NCC3CCCCO3)no2)cc1 (centres undefined)	-0.3	1.6	-0.6	-1.1	-29.2	0.7	x	x
CN1C(=O)/C(=C/c2ccccc2OCc2cccc(F)c2)NC1=S	-2.3	-1.1	-7.8	30.2*	-10.2	0.5	5.2	3.5
Cc1cccc(NC(=O)c2cc(S(=O)(=O)N3CCc4ccccc43)cn2C)c1C	-2.0	-2.1	4.9	10.9*	-2.4	1.6	4.1	4.6
COc1cccc(-c2cnc3c(NC=O)cc(-c4cc(OC)c(OC)c(OC)c4)cn23)c1	-0.3	10.9	-36.2	28.6*	23.4	x	26.2*	3.3
O=C(CSc1nc(-c2ccc(F)cc2)cs1)Nc1ccccn1	0.7	-0.4	-3.5	24.0*	-1.4	3.6	2.0	13.5
Cc1cccc2nc(CSc3ccc(Cl)cc3)cn12	-2.1	0.5	-0.3	-2.1	-91.5	4.8	x	x
